Compound activity from PubChem BioAssay.
Only some compounds are listed: those with a hit (about 5.1% of all), similar ones and a draw of the others.
APP 5'UTR act: activators of APP 5'UTR luciferase reporter, primary screen, SH-SY5Y cells. activation, % at 2 µM. SH-SY5Y APP 5'UTR luciferase reporter, luminescence; zero percent = DMSO vehicle wells. 190,000 tested, 1% active;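 active means activation above a set limit, based on mean plus 3 SD of controls, cut at about 140% in these data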
STAT1 blocker: STAT1 signaling inhibitors, primary screen, cell-based, HTS, luciferase reporter; 200,000 tested, 0.35% active; NIH 3T3 STAT1-luciferase reporter, IFN-gamma, luminescence; inhibition, % at 5.5 µM;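 active means inhibition above a set limit, the mean inhibition across all tested compounds plus 3 SD, cut at about 34% in these data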;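 further: 0% = IFN-gamma with DMSO and 100% = IFN-gamma with 300 µM nifuroxazide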
STAT3 inh: IL-6 driven STAT3 reporter inhibitors, primary screen, U3A cells, luciferase, luminescence, MLSCN library | IL-6 STAT3-luciferase reporter; host cell line lacks STAT1 | inhibition, % at 5.5 µM | 190,000 tested, 0.89% active;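 active means inhibition above the mean inhibition across all screened compounds plus 3 SD, cut at about 44% in these data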;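 further: 0% = DMSO only wells and 100% = 100 µM nifuroxazide control wells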
STAT1 act-1: STAT1 signaling activators, primary screen, cell-based, HTS, luciferase reporter; NIH 3T3 STAT1-luciferase reporter, IFN-gamma, luminescence; 100% = IFN-gamma alone, no compound; activation (% of control), % at 5.5 µM; 200,000 tested, 2.6% active; AID 932, 2007;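 active means activation above the screen-wide mean activation plus 3 SD, cut at about 130% in these data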;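 further: raw ratio to IFN-gamma control signal so 100% means no change and 0% no light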
NF-kB expr up: activators of NF-kB expression in neurons, primary screen, cell-based, HTS | human neuronal cells, NF-kB reporter expression; active compounds read high | fold change at 12.5 µM | 190,000 tested, 1.6% active | AID 1239, 2008; in the data active means fold change above about 3.3
STAT3 act-1: IL-6 driven STAT3 reporter potentiators, primary screen, U3A cells, luciferase, luminescence, MLSCN library. 190,000 tested, 0.91% active. AID 871, 2007. activation (% of control), % at 5.6 µM. IL-6 STAT3-luciferase reporter; 100% = signal with IL-6 EC80 alone;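 active means activation above the screen-wide mean of compound activation plus 3 SD, cut at about 130% in these data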;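 further: 0% = background luminescence of wells with medium and substrate only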
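Material: human STAT1-deficient U3A cells with stable STAT3-luciferase reporter / Probe or stimulus: IL-6 stimulus at 33 ng/mL final / Schedule: 1 h compound pre-exposure, 6 h IL-6 stimulation, 37 °C / Technique: luminescence / Read-out basis: percent of IL-6-only median luminescence / Control set: IL-6-only high control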
STAT3 act-2: STAT3 reporter potentiators, retest of hits, confirmation, U3A cells, luciferase, luminescence; shares compounds with STAT3 act-1; IL-6 potentiation; U3A cells lack STAT1; 100 means same as IL-6 alone; potentiation (% of control), % at 5.7 µM; 1,200 tested, 64% active; AID 1267, 2008;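 active means percent activation of the STAT3 luciferase reporter above a set limit taken from the earlier primary screen, cut at about 130% in these data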;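 further: 0% = background signal of medium plus substrate and 100% = median of IL-6 with DMSO wells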
NFkB act 2: NF-kB reporter activators in human cells, counter-screen for STAT3 activator project; NF-kappaB reporter activation; activation (% of control), % at 5.7 µM; shares compounds with STAT3 act-1; 1,200 tested, 11% active; in the data active means activation above about 120%;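 further: reporter induced by TNF-alpha stimulation; 100% = median of stimulated DMSO wells and 0% = no signal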
STAT1 act-2: STAT1 reporter activators, IFN-gamma induced, counter-screen for STAT3 activator project, cell-based, NIH 3T3, luciferase luminescence. shares compounds with STAT3 act-1. NIH 3T3 STAT1-luciferase reporter. activation (% of control), % at 5.7 µM. 1,200 tested, 13% active. AID 1318, 2008;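 active means activation above the solvent-only control well mean plus 3 SD, set per screening run, cut at about 120% in these data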;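 further: 100% = IFN-gamma with DMSO median signal so 100% means no change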
Starred values were filed as active, the others as inactive; . = no result shown.

SMILES	APP 5'UTR act	STAT1 blocker	STAT3 inh	STAT1 act-1	NF-kB expr up	STAT3 act-1	STAT3 act-2	NFkB act 2	STAT1 act-2
CC(C)c1nc2oc3ccccc3c(=O)c2c(=O)n1-c1ccccc1	18.6	-3.2	-73.2	102.9	1.71	158.7*	131.8	103.5	113.1
Oc1ccccc1/C=N/n1c2ccccc2c2ccccc21	1.2	9.4	-52.6	91.6	0.99	147.0*	137.3*	99.4	96.5
Cc1cccc(/C=N/NC(=O)C(C)Nc2cccc3ccccc23)n1 (centres undefined)	14.1	-1.1	-75.3	106.9	2.26	164.4*	138.9*	93.7	97.0
CN(C)S(=O)(=O)c1cccc(C(=O)N(Cc2ccc(F)cc2)Cc2ccco2)c1	-14.1	8.2	2.8	96.9	0.98	100.8	.	.	.
O=c1c2ccccc2nc(/C=C/c2c[nH]c3ccccc23)n1CCO	76.0	-18.2	-37.7	114.7	0.58	135.8*	136.4*	117.1	125.7*
Fc1cccc(Cl)c1/C=N/Nc1ccccn1	18.4	-30.5	-41.5	128.0	1.8	138.0*	143.9*	113.3	126.7*
CCCCn1c(N)c(N(CCC(C)C)C(=O)COC(=O)c2ccccc2)c(=O)[nH]c1=O	-4.7	10.7	-53.7	88.1	0.92	143.2*	147.9*	96.0	89.2
CC(=O)Nc1ccc(NC(=O)c2ccc(CSc3ccccc3)o2)cc1	28.1	1.3	-45.2	98.7	0.98	144.3*	113.1	105.4	107.3
Nc1c(Br)cc2oc(-c3ccccc3)nc2c1Br	100.5	-13.0	-61.7	111.8	3.35*	145.9*	181.0*	123.2*	152.3*
Nc1ccccc1Sc1nc2ccccc2[nH]1	-2.7	9.7	-33.7	89.8	0.97	135.9*	159.2*	117.4	101.7
Cc1ccc(C2=NNC(c3ccc(Cl)cc3)=Nc3ccccc32)o1	.	0.8	-10.6	99.3	0.87	109.3	.	.	.
COc1ccc2c(c1)CCC/C2=N/OC(=O)c1ccccc1OC	9.9	0.8	19.7	97.8	1.17	86.4	.	.	.
CN(C)S(=O)(=O)c1ccc(C(=O)Oc2cc(=O)[nH]c3ccccc23)cc1	-10.4	-3.8	-61.4	103.4	1.03	154.2*	123.8	100.5	97.8
CCC(=O)N=c1sc2cc(F)cc(F)c2n1C	1.9	-5.3	-44.1	104.8	.	140.1*	125.3	108.3	139.2*
COc1cccc(-c2cc(C(F)(F)F)c3c(N)c(C#N)sc3n2)c1	-0.7	-3.6	-66.5	103.2	1.08	153.5*	134.4*	96.8	101.2
N#CC1=C(N)n2c(s/c(=C\c3ccco3)c2=O)=C(C#N)C1c1ccco1 (centres undefined)	-12.4	6.4	-78.9	94.1	0.84	171.1*	170.0*	103.4	97.1
O=c1c2ccccc2oc2nc(-c3ccco3)n(-c3ccccc3)c(=O)c12	93.3	-11.2	-44.9	110.2	0.85	136.2*	134.8*	108.5	109.1
CCN1C(=C(C#N)C#N)C=Cc2cc(C)ccc21	10.9	-11.4	16.8	109.7	1.28	94.9	.	.	.
CCCCN1C(=O)Nc2ccccc2S1=O (centres undefined)	-3.0	9.7	1.0	91.5	0.97	103.2	.	.	.
O=C(c1ccccc1)c1nn(-c2ccc(Cl)cc2)cc1C(=O)c1cc2ccccc2oc1=O	6.2	-0.9	-34.4	100.8	0.99	135.8*	120.6	102.0	104.5
O=C(CSc1nnc2c3ccccc3c3ccccc3c2n1)Nc1ccccc1	1.3	13.0	-54.8	88.3	1.71	157.7*	162.0*	105.3	92.4
O=C(NC1(C(F)(F)F)NC(=O)N(c2ccc(F)cc2)C1=O)c1cccs1 (centres undefined)	18.2	-2.5	-1.9	102.2	0.83	104.4	.	.	.
CCc1cc2c(NCCC(=O)O)nc(C)nc2s1	-4.5	-8.6	-63.4	107.9	1.2	157.9*	140.0*	109.2	100.1
O=C(CN1CCC(NC(=O)c2ccco2)CC1)Nc1cccc2ccccc12	20.0	4.1	-2.8	96.2	0.86	103.1	.	.	.
FC(F)(Cl)c1nnc2ccc(Cl)nn12	15.7	-0.5	0.5	98.8	1.37	109.6	.	.	.
SMILES	APP 5'UTR act	STAT1 blocker	STAT3 inh	STAT1 act-1	NF-kB expr up	STAT3 act-1	STAT3 act-2	NFkB act 2	STAT1 act-2
c1ccc(-n2cnnc2SCc2cn3ccsc3n2)cc1	3.5	12.9	14.9	88.2	0.94	89.3	.	.	.
Cc1cccc(C2c3[nH]c4ccccc4c3CCN2C(=O)c2ccc(=O)[nH]c2)n1 (centres undefined)	-12.5	-6.6	-41.0	104.2	0.79	143.2*	120.1	100.8	99.2
Cc1ccnc(NC(=O)CCC(=O)N(CC(=O)NCc2ccccc2)c2ccc3c(c2)OCO3)c1	-0.6	3.0	-58.3	97.2	1.25	149.0*	143.8*	114.4	98.4
CS(=O)(=O)N(Cc1ccccc1)c1ccccc1C(=O)N1CCN(c2ccccc2)CC1	-8.2	1.9	8.4	98.3	0.96	98.6	.	.	.
c1ccc2c(c1)CCN(c1nc3ccccc3n3cnnc13)C2	-3.0	2.5	-34.2	97.8	0.97	132.0	.	.	.
COc1ccc(/C=C/C2=NN(Cc3ccccc3)C(=O)CC2)cc1	-10.1	5.2	5.8	95.6	1.34	97.0	.	.	.
CCOC(=O)N1CCN(C(=O)c2ccc3c(=O)n(Cc4ccccc4)c(=S)[nH]c3c2)CC1	-0.5	-6.4	-1.0	105.9	0.9	104.0	.	.	.
Cc1nc(-c2coc3cc(OCC(=O)O)ccc3c2=O)cs1	-0.5	23.0	38.2	79.0	0.84	73.5	.	.	.
S=C(NCc1ccc(Cl)cc1Cl)NC1CCCCC1	3.2	-4.9	1.0	104.7	0.89	97.9	.	.	.
O=C(O)C1CC=CCC1C(=O)Nc1ccc(S(=O)(=O)N2CCCc3ccccc32)cc1 (centres undefined)	3.3	-3.5	-70.0	103.2	1.63	162.0*	146.1*	106.4	106.7
O=S(=O)(c1ccc2oc3ccccc3c2c1)N1CCCC1	-12.1	2.2	0.6	97.9	1.06	100.4	.	.	.
Nc1ccc(SCC(=O)Nc2cccc([N+](=O)[O-])c2)cc1	10.8	-9.7	-2.1	107.6	1.13	107.8	.	.	.
CCC(c1nnc(SCc2nc3ccccc3s2)n1Cc1ccccc1)N(C)C (centres undefined)	43.0	-18.3	-54.7	117.0	1.03	151.7*	141.5*	117.2	117.0
